# Laboratory results taken from PMC7657661 (Biochemical Journal, 2020).
# Entries after “also recorded” stand apart in the source; their conditions may differ. Where two headings read alike, the source gives them in different places.
# What was measured:
# human NaCT = details: cited from earlier work
# mouse NaCT/Slc13a5 = target: T1, mouse NaCT/Slc13a5 (Mus musculus, UniProt Q67BT3); test: [14C]-citrate uptake in HEK293FT cells with ectopic expression of mouse Slc13a5; format: cell-based
# T1 sequence (Q67BT3 1-572): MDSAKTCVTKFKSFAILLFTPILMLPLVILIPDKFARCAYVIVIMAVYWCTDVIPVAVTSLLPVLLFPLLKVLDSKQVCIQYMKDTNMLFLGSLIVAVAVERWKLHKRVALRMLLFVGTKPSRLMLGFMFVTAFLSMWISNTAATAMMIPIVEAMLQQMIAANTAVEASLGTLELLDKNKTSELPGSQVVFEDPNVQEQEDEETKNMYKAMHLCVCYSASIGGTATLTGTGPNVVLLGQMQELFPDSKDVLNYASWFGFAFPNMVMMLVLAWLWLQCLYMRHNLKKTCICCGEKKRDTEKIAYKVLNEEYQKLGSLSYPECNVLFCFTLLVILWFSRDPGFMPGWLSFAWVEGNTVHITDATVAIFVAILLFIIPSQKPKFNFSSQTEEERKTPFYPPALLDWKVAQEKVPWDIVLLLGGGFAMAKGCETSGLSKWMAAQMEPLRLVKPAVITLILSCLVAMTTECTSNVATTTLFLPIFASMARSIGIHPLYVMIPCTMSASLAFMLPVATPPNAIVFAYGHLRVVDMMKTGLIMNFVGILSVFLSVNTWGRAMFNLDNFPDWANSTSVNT
# Method in brief: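 Mouse Slc13a5 was transiently expressed in HEK293FT cells (CMV plasmid, Lipofectamine-3000) and assayed 48 h after transfection in NaCl buffer pH 7.5 without LiCl. Cells got a 30 min preincubation with 10 µM test compound or 100 µM reference NaCT inhibitor, two washes and 0 or 60 min recovery. Then 2 µM [14C]-citrate uptake ran 30 min, or with inhibitor co-present only during uptake. Na+-dependent uptake was normalised to protein.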
# NaCT/SLC13A5 [1] = target: T2, NaCT/SLC13A5 (Homo sapiens, UniProt Q86YT5); test: Na+-coupled [14C]-citrate uptake in HepG2 cells; format: cell-based; details: for effect on Na+-dependent citrate uptake, compound present only during uptake: PF06761281 100 µM, BI01383298 10 µM; for reversibility of inhibition of SLC13A5: preincubation 30 min, then uptake; for maximal inhibition of citrate uptake: inhibitor present only during uptake
# Method in brief: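 HepG2 cells seeded at 4 × 10^5/well and assayed 48 h later. [14C]-citrate uptake measured for 30 min at 37°C in NaCl buffer pH 7.5 (Hepes/Tris), with or without 10 mM LiCl. Inhibitor either co-incubated during uptake, or preincubated 30 min and washed twice before inhibitor-free uptake. Recovery runs: 10 µM for 30 min in buffer or medium, washed, then held 0, 30 or 60 min (buffer) or 0 or 24 h (medium). Na+-free NMDG-Cl uptake subtracted; values protein-normalized (BCA).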
# mouse NaCT = details: cited from earlier work
# SLC5A8 = target: T3, SLC5A8 (Homo sapiens, UniProt Q8N695); test: [14C]-nicotinate uptake in HepG2 cells; format: cell-based; details: 10 µM, 30 min preincubation, washed, NaCl buffer pH 7.5
# T3 sequence (Q8N695 1-610): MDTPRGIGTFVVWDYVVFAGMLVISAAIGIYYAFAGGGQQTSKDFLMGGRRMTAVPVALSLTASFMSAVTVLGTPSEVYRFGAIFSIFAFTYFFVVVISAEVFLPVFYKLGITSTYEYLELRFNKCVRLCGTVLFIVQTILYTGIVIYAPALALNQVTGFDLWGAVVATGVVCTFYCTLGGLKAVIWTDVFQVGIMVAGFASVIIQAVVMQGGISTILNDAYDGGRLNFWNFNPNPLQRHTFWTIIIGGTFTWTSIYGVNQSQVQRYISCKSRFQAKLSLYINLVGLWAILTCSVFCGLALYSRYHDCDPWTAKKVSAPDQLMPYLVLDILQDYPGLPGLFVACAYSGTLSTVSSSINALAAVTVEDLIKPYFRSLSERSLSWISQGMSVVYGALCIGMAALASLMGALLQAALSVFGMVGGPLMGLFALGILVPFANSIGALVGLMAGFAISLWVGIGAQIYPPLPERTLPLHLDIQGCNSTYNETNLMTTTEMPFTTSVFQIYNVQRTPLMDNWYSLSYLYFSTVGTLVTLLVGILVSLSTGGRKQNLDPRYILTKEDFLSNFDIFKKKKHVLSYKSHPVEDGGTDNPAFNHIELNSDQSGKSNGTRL
# Method in brief: (§1)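 HepG2 cells, 48 h after seeding, were preincubated 30 min with 10 µM test compound and washed; substrate uptake followed without inhibitor. [14C]-nicotinate and [3H]-arginine were run in NaCl buffer pH 7.5, and [3H]-glutamine and [3H]-tryptophan in NMDG buffer pH 7.5, each for 15 min. [14C]-lactate was run in NMDG buffer pH 6 for 3 min. Uptake was normalised to protein and compared with untreated control.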
# HepG2 cells = test: Colony formation assay; format: cell-based, human; details: 5 and 10 µM, 10 days, culture medium with 0.5 mM citrate
# Method in brief: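 HepG2 cells were seeded at 5000 per well in six-well plates and grown for 10 days in normal medium supplemented with 0.5 mM citrate. The medium held 0.1% DMSO alone, or the test compound at 5 or 10 µM plus 0.1% DMSO, and was renewed every other day. Cells were washed in PBS, methanol-fixed and Giemsa-stained. Colonies were photographed, then the stain was extracted and quantified against the no-inhibitor control.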
# SLC7A5 = SLC7A5 (Homo sapiens, UniProt Q01650); test: [3H]-glutamine and [3H]-tryptophan uptake in HepG2 cells; format: cell-based; details: 10 µM, 30 min preincubation, washed, NMDG buffer pH 7.5
# Method in brief: as §1
# SLC6A14 = target: T4, SLC6A14 (Homo sapiens, UniProt Q9UN76); test: [3H]-arginine uptake in HepG2 cells; format: cell-based; details: 10 µM, 30 min preincubation, washed, NaCl buffer pH 7.5
# T4 sequence (Q9UN76 1-642): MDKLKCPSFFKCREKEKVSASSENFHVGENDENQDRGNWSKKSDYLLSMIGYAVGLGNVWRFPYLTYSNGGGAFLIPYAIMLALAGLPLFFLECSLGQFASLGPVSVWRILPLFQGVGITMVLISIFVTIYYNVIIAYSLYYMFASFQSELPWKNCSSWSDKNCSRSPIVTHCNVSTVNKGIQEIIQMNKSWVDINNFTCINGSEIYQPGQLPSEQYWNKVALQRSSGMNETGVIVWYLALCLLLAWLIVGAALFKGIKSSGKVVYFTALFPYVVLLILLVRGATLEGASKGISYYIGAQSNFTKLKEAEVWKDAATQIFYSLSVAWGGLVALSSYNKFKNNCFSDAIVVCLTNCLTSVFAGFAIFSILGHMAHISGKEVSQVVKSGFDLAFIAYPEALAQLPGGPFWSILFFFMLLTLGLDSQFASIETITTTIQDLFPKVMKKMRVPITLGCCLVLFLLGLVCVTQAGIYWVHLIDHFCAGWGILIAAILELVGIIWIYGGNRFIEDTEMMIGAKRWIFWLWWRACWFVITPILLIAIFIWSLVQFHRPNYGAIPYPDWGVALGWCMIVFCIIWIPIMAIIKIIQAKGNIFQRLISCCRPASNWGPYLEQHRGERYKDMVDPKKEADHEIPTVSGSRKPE
# Method in brief: as §1
# NaCT/SLC13A5 [2] = target: T2, NaCT/SLC13A5; test: [14C]-citrate uptake in HEK293FT cells with ectopic expression of human SLC13A5; format: cell-based
# Method in brief: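 Human SLC13A5 (CMV plasmid) was transiently expressed in HEK293FT cells by Lipofectamine-3000, assay 48 h post-transfection. Cells were preincubated 30 min in NaCl buffer (Hepes/Tris, pH 7.5) with the test compound (10 µM or a concentration series), washed twice, then given [14C]-citrate (2 µM) for 30 min at 37 °C without inhibitor. NMDG (Na+-free) uptake was subtracted and values normalised to protein. IC50 came from the dose-response.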
# MCTs = test: [14C]-lactate uptake in HepG2 cells; format: cell-based, human; details: 10 µM, 30 min preincubation, washed, NMDG pH 6
# Method in brief: as §1
# NaCT = details: cited from earlier work
# [3] = HepG2, 10 µM, 30 min preincubation, washed, NaCl buffer pH 7.5
# T2 sequence (Q86YT5 whole entry): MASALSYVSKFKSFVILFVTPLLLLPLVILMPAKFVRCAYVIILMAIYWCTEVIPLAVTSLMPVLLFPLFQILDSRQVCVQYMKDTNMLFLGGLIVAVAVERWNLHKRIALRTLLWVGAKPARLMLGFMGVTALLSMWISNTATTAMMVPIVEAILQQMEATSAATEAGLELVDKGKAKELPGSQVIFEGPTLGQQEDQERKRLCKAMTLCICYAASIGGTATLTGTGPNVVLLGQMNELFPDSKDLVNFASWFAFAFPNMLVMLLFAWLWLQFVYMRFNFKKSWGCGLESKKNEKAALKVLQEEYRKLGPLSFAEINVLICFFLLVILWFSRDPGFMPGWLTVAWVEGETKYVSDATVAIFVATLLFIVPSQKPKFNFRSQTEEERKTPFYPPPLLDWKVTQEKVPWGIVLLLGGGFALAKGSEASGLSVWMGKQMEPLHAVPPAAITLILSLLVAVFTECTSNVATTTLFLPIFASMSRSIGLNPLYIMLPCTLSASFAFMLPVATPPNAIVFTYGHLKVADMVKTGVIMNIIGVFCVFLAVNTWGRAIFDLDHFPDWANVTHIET
# Sequence of SLC7A5 (Q01650 whole entry): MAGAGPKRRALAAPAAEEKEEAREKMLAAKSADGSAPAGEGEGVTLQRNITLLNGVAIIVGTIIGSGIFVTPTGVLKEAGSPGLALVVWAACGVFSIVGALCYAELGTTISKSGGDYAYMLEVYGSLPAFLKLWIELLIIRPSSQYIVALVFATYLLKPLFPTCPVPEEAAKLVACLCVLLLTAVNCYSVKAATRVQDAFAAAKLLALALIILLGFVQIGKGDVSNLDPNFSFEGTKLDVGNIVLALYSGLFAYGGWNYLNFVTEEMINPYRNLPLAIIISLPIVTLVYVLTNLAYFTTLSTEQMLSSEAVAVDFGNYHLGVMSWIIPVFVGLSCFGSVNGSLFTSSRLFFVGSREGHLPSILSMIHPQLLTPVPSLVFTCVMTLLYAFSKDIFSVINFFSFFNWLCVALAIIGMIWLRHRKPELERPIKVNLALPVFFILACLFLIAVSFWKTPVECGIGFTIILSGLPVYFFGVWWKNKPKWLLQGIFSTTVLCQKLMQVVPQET
compound,measurement,setting,value
"COc1ncc(C)cc1CC[C@@](O)(CC(=O)O)C(=O)O [PF06761281, (2R)-2-Hydroxy-2-[2-(2-methoxy-5-methyl-3-pyridinyl)ethyl]succinic acid]",increase in inhibitor potency over PF-06649298,human NaCT; optimized derivative,~4 fold
same,effect on activity of mouse NaCT/Slc13a5,mouse NaCT/Slc13a5; 100 µM,able to inhibit
same,inhibitory potency for mouse NaCT/Slc13a5 compared with human NaCT/SLC13A5,mouse NaCT/Slc13a5; 100 µM,greater than for human NaCT/SLC13A5
same,"effect on Na+-dependent citrate uptake, compound present only during uptake",NaCT/SLC13A5 [1]; HepG2,inhibited
same,reversibility of inhibition of SLC13A5,NaCT/SLC13A5 [1]; washed,at least partly reversible
CC(C)(C)c1ccc(CC[C@@](O)(CC(=O)O)C(=O)O)cc1 [PF-06649298],IC50,"human NaCT; read-out: IC50 for NaCT-mediated citrate uptake, human NaCT",0.4 to 10 µM
same,species selectivity (mouse and human NaCTs),mouse NaCT,no species selectivity
"O=C(NCc1ccc(F)cc1)C1CCN(S(=O)(=O)c2cc(Cl)cc(Cl)c2)CC1 [BI01383298, 1-(3,5-Dichlorophenylsulfonyl)-N-(4-fluorobenzyl)piperidine-4-carboxamide]",Nicotinate (8 µM) uptake,SLC5A8,123 ± 4 pmol/mg of protein/15 min
same,"Nicotinate (8 µM) uptake, % Control",SLC5A8,100 ± 3 % Control
same,effect on HepG2 cell proliferation,HepG2 cells,decreased cell proliferation; also recorded: robust inhibition of cell proliferation; also recorded: does block the proliferation
same,Glutamine (5 µM) uptake,SLC7A5,306 ± 3 pmol/mg of protein/15 min
same,Tryptophan (5 µM) uptake,SLC7A5,76 ± 3 pmol/mg of protein/15 min
same,"Tryptophan (5 µM) uptake, % Control",SLC7A5,95 ± 3 % Control
same,Arginine (5 µM) uptake,SLC6A14,935 ± 51 pmol/mg of protein/15 min
same,"Arginine (5 µM) uptake, % Control",SLC6A14,101 ± 5 % Control
same,IC50,"human NaCT; read-out: IC50 for human NaCT, ref Structural Genomics Consortium",0.025 to 0.06 µM
same,IC50,NaCT/SLC13A5 [2],0.171 ± 0.051 µM
same,effect on human NaCT/SLC13A5 transporter activity,"NaCT/SLC13A5 [2]; HEK293FT, 10 µM",complete inhibition
same,effect on mouse NaCT,mouse NaCT; ref Structural Genomics Consortium,no effect
same,effect on mouse NaCT/Slc13a5,"mouse NaCT/Slc13a5; 10 µM, 30 min preincubation, uptake without inhibitor",not affected; also recorded: not inhibited; also recorded: little or no inhibition
same,preincubation time at which maximal inhibition is evident,"NaCT/SLC13A5 [1]; HepG2, 10 µM inhibitor, washed, uptake without inhibitor",30 min
same,Citrate (7 µM) uptake,NaCT/SLC13A5 [1]; [3],88.2 ± 5.6 pmol/mg of protein/30 min
same,"Citrate (7 µM) uptake, % Control",NaCT/SLC13A5 [1]; [3],18 ± 1 % Control
same,IC50 lower in presence of Li+ than in its absence,"NaCT/SLC13A5 [1]; HepG2, 30 min preincubation, inhibitor also present during uptake",2 fold
same,inhibitory potency relative to PF06761281,"NaCT/SLC13A5 [1]; HepG2, BI01383298 10 µM vs PF06761281 100 µM",at least 10 times
same,"effect on Na+-dependent citrate uptake, compound present only during uptake",NaCT/SLC13A5 [1]; HepG2,inhibited
same,maximal inhibition of citrate uptake,"NaCT/SLC13A5 [1]; HepG2, absence of Li+",~60%
same,maximal inhibition of citrate uptake,"NaCT/SLC13A5 [1]; HepG2, presence of Li+",~60%
same,increase in inhibitory potency with preincubation,"NaCT/SLC13A5 [1]; HepG2, preincubated vs not preincubated, both in absence or presence of Li+",~10 fold
same,IC50,"NaCT/SLC13A5 [1]; IC50 for human NaCT (summary), human NaCT, HepG2 and HEK293 cells",~0.1 µM
same,type of inhibition of NaCT/SLC13A5,"NaCT/SLC13A5 [1]; kinetic analysis, Eadie–Hofstee plot",non-competitive
same,reversibility of inhibition of SLC13A5,NaCT/SLC13A5 [1]; washed,irreversible
same,Lactate (3 µM) uptake,MCTs,137 ± 7 pmol/mg of protein/3 min
same,"Lactate (3 µM) uptake, % Control",MCTs,97 ± 5 % Control
CN(C)C(=N)N=C(N)N [metformin],effect on expression of NaCT in HepG2 cells,NaCT,suppresses the expression of NaCT
O=C(O)CC(O)(CC(=O)O)C(=O)O [citrate],lower affinity of human NaCT for citrate than mouse NaCT,human NaCT; kinetic experiments under identical conditions,at least 30 fold
